High-throughput results deposited in PubChem BioAssay by Broad Institute.
CAL PDZ FP-1 = human CAL PDZ-peptide interaction inhibition; Q9HD26; purified CAL PDZ, TMR-peptide fluorescence polarization, 1 h; inhibition, % at 20 µM; actives 0.02% (n = 330,000); AID 504414;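 active = highest replicate inhibition of at least 40%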
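Material: tagged CAL PDZ domain; buffer or medium: 25 mM sodium phosphate pH 7.4, 150 mM NaCl, TCEP, IgG, Thesit; compound dosing: single point, 20 µM; schedule: 1 h incubation at room temperature before polarization reading; measured by: FP readout, S and P plane fluorescence; read-out basis: percent inhibition from loss of millipolarization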
CAL PDZ FP-2 = blocks peptide binding to the human CAL PDZ domain. Q9HD26. purified CAL PDZ, TMR-peptide fluorescence polarization, 1 h. inhibition, % at 24.9 µM. actives 0.92% (n = 300,000);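 active = mean inhibition of at least 30% with at least half of replicates also reaching 30%; inconclusive = no clear call, values can overlap the other calls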
ERAP1 inh = blocks human ERAP1 aminopeptidase activity; Q9NZ08; inhibition, % at 10.7 µM; actives 0.15% (n = 340,000); recombinant ERAP1, Leu-AMC fluorescence, 60 min;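 active = mean replicate inhibition of at least 30%, or all replicates individually reaching that 30% level; inactive = mean below 30% and not every replicate reaching it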
Target sequence (Q9NZ08 whole entry, looked up): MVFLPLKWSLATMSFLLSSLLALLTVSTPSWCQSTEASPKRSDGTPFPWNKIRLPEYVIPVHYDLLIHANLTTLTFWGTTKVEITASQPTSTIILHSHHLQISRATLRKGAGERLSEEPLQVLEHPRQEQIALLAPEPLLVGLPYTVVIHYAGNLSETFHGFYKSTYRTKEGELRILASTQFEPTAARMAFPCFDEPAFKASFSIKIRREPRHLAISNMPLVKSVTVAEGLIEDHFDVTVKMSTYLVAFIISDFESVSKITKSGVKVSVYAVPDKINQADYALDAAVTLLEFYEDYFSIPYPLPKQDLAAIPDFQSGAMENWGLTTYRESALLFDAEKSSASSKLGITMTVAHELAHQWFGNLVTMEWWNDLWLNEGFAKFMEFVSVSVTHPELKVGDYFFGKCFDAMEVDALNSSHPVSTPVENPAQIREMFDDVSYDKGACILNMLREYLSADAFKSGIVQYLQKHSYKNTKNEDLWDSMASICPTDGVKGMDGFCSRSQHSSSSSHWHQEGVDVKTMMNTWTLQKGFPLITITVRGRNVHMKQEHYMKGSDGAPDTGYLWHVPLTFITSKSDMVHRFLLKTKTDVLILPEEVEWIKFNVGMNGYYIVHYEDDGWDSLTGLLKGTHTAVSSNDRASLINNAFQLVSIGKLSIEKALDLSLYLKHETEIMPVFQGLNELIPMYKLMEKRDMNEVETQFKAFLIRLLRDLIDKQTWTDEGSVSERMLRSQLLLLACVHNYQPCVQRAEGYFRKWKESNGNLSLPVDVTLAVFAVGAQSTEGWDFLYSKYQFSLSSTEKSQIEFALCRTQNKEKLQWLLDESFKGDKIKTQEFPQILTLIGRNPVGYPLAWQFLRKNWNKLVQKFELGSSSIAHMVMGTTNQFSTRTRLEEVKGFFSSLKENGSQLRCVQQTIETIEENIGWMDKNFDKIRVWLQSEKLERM
SIRT5 block = inhibitors of human sirtuin-5 desuccinylase. Q9NXA8. Purified SirT5, succinyl-peptide AMC, trypsin-coupled fluorescence. inhibition, % at 15 µM. actives 1.1% (n = 330,000); in the data active = inhibition above about 15%; inconclusive = no clear call, values can overlap the other calls
S100A4 inh HTS = S100A4-myosin IIA interaction inhibition; P26447; S100A4/TAMRA-MyoIIA peptide fluorescence polarization; inhibition, % at 10.7 µM; actives 0.14% (n = 360,000); AID 652163;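 active = mean inhibition of at least 70% across replicates, with every replicate also reaching that level; inconclusive = mean inhibition reaches 70% but some replicates fall short; inactive = mean inhibition below 70%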
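Material: S100A4 monomer protein | Medium: HEPES pH 7.2 with CaCl2, KCl, NaCl, DTT, Triton | Reagent: Labelled myosin peptide probe, 5 nM | Doses: One dose per compound | Times: 5 min incubation before reading | Benchmarks: Neutral control DMSO, positive control TFP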
DENV2 CPE rescue = inhibitors of DENV2 cytopathic effect; AID 651640; CPE inhibition, % at 9.99 µM; DENV2-infected cells, cytopathic effect rescue, plate reader; actives 1.7% (n = 350,000); in the data active = CPE inhibition above about 20%, passing the limit was not always enough; inconclusive = no clear call, values can overlap the other calls; tested in BHK-21 cells
Numbers stand for hits; n = inactive; u = inconclusive; x = no result shown; ! = not confirmed by another sample. Most compounds without a hit are left out; they make up all but 2.9% or so of the library.

SMILES	CAL PDZ FP-1	CAL PDZ FP-2	ERAP1 inh	SIRT5 block	S100A4 inh HTS	DENV2 CPE rescue
C[C@@H]1CCCCO[C@@H](CN(C)Cc2ccncc2)[C@H](C)CN([C@@H](C)CO)C(=O)c2cc(NS(=O)(=O)c3ccc(Cl)cc3)ccc2O1	x	x	n	n	n	60.1
COc1ccc(C(C(=O)NC2CCCC2)N2CCc3ccccc32)cc1 (centres undefined)	n	x	n	n	n	57
Cc1cccc(N2CCN(C(=O)c3nn(C)c4c3CS(=O)(=O)c3ccccc3-4)CC2)c1C	n	n	n	n	n	35.9
Cc1noc(C)c1S(=O)(=O)N(C)C[C@H]1Oc2ccc(NC(=O)Cc3ccccc3)cc2CC(=O)N([C@H](C)CO)C[C@@H]1C	x	x	x	x	x	n
COc1cccc(C(=O)c2c(-c3ccccc3)ncc3cc(OC)c(OC)cc23)c1	n	n	n	n	n	27
C[C@H]1CN([C@@H](C)CO)C(=O)Cc2cc(NC(=O)NC3CCCCC3)ccc2O[C@@H]1CN(C)CC1CCCCC1	x	x	n	n	n	u
COCC#Cc1ccc2c(c1)O[C@@H](CN(C)Cc1ccccn1)[C@H](C)CN([C@@H](C)CO)S2(=O)=O	x	x	n	n	n	n
O=C1/C(=C\c2cccc(O)c2O)SC(=S)N1Cc1ccccc1	n	n	n	n	n	u
Cn1cnc(S(=O)(=O)N[C@@H]2CC[C@H](CC(=O)NCC3CC3)O[C@H]2CO)c1	x	x	n	n	n	n
N#C[C@H]1[C@@H](c2ccc(-c3ccccc3F)cc2)[C@H](CO)N1C(=O)C1CC1	x	x	n	n	n	n
CCC(=O)N1CC2(C1)CN(CC1CCOCC1)[C@H](CO)c1c2c2ccc(OC)cc2n1C	x	x	n	x	n	u
Cc1ccc(S(=O)(=O)Nc2ccc3c(c2)C(=O)N([C@H](C)CO)C[C@@H](C)[C@@H](CN(C)C(=O)Cc2ccccc2)OCCCC[C@@H](C)O3)cc1	x	x	n	n	n	n
N#Cc1cccc(C#N)c1N1CCC(C#N)CC1	n	n	n	24	n	n
COc1ccc(OCC(=O)Nc2ccc(C(=O)Nc3ccccc3C(=O)O)cc2)cc1	n	n	n	23	n	n
CN1C(=O)c2cc(NC(=O)c3ccc(F)cc3)ccc2OC[C@@H]2O[C@@H](CC(=O)N3CCOCC3)CC[C@H]21	x	x	n	n	n	n
C[C@@H]1CCCCO[C@@H](CN(C)C(=O)Cc2ccccc2)[C@@H](C)CN([C@@H](C)CO)C(=O)c2cc(NC(=O)Nc3ccc(F)cc3)ccc2O1	x	x	n	32	n	n
C[C@H](NC(=O)N1CCn2c1nc1ccccc12)C(=O)NC1CC1	n	n	n	n	n	n
O=C(C[C@H]1CC[C@@H]2[C@H](COC[C@H](O)CN2Cc2ccc(Oc3ccccc3)cc2)O1)N1CCc2ccccc2C1	x	x	n	18	n	n
CCC(=O)N1[C@H](CN(C)C(C)=O)[C@H](c2ccc(-c3cccnc3)cc2)[C@@H]1CO	x	x	n	n	n	29
C[C@@H]1CN([C@H](C)CO)S(=O)(=O)c2ccc(/C=C/c3ccccc3)cc2O[C@H]1CN(C)Cc1ccc(C(=O)O)cc1	x	x	n	u	n	n
O=C(COC(=O)COc1ccc(Cl)cc1Br)NC1CCCCCC1	n	n	n	n	n	n
C[C@@H]1CN([C@H](C)CO)C(=O)c2cccc(NC(=O)C3CCOCC3)c2O[C@@H]1CN(C)C	x	x	n	n	n	n
COc1ccc(N2CCN(C(=O)c3cc4cc(Cl)ccc4[nH]3)CC2)cc1	n	n	n	18	n	n
O=C(COCC(=O)N/N=C/c1ccccc1F)N/N=C/c1ccccc1F	n	n	n	n	n	n
C[C@H](CO)N1C[C@H](C)[C@@H](CN(C)Cc2ccc(Cl)c(Cl)c2)Oc2ccc(NC(=O)C3CCCCC3)cc2CC1=O	x	x	n	n	n	u
SMILES	CAL PDZ FP-1	CAL PDZ FP-2	ERAP1 inh	SIRT5 block	S100A4 inh HTS	DENV2 CPE rescue
O=C(C[C@H]1C=C[C@@H](NC(=O)c2cccnc2)[C@H](CO)O1)NCc1ccncn1	x	x	n	n	n	n
CCN1C(=O)[C@H]2[C@@H](c3ccc(-c4ccc5c(c4)OCO5)c(OC)c3)N[C@@](C)(C(=O)OC)[C@H]2C1=O	n	n	n	x	99	x
C[C@@H]1CCCCO[C@@H](CN(C)C(=O)Cc2ccccc2)[C@H](C)CN([C@@H](C)CO)C(=O)c2cc(NC(=O)Cc3ccccc3)ccc2O1	x	x	n	n	126	n
CN(C)C(=O)c1ccc(-c2cccc(-c3nc(C(=O)NC4CCC4)cc4c3[C@H](CCO)N([S@@](=O)C(C)(C)C)C4)c2)cc1	x	x	n	n	n	n
CCS(=O)(=O)Nc1cc(OC)c(OC)cc1Cc1nccc2cc(OC)c(OC)cc12	n	65	n	n	n	n
Cc1cccnc1NC(=O)CNC(=O)C1CCCCC1	n	35.8	n	n	n	n
C[C@H]1CN([C@@H](C)CO)C(=O)c2cccc(NC(=O)C3CCOCC3)c2O[C@H]1CN(C)C(=O)Nc1ccc2c(c1)OCO2	x	x	n	n	n	37
CNC(=O)C[C@@H]1CC[C@H]2[C@H](COc3ccc(NC(=O)Nc4ccccc4OC)cc3C(=O)N2C)O1	x	x	n	n	n	n
COc1ccc(S(=O)(=O)Nc2ccc3c(c2)C(=O)N([C@H](C)CO)C[C@@H](C)[C@@H](CN(C)Cc2ccc(C(F)(F)F)cc2)OCCCC[C@H](C)O3)cc1	x	x	n	17	n	n
C[C@H]1CCCCO[C@H](CN(C)Cc2ccncc2)[C@@H](C)CN([C@@H](C)CO)C(=O)c2cc(NS(=O)(=O)c3ccc(F)cc3)ccc2O1	x	x	n	n	n	n
C[C@@H]1CN([C@H](C)CO)C(=O)c2cc(NS(=O)(=O)c3cn(C)cn3)ccc2O[C@H]1CN(C)C(=O)Nc1ccccc1	n	n	n	23!	n	n
CCCCN(C(=O)CSc1nnc(-c2ccccc2)o1)c1c(N)n(CCC)c(=O)[nH]c1=O	n	n	n	n	n	79.5
CC1=C(C(=O)N(C)C)CC(CC(=O)NC2CCCCC2)C(=O)N1Cc1ccc(C(C)(C)C)cc1 (centres undefined)	x	x	n	n	n	43
C[C@@H]1CN([C@@H](C)CO)C(=O)c2cc(C#CC3CCCCC3)cnc2O[C@H]1CN(C)Cc1cncnc1	x	x	n	n	n	n
COc1ccccc1/C=C/C(=O)NNC(=O)c1cccs1	n	71	x	x	n	n
C[C@H]1CN([C@@H](C)CO)C(=O)c2cccc(NS(=O)(=O)c3cccs3)c2O[C@@H]1CN(C)C(=O)Nc1cccc2ccccc12	x	x	n	n	n	u
Cc1c(/C=N/NC(=O)CNc2ccccc2)c2ccccn2c1C(=O)c1ccc(Cl)cc1	n	n	x	x	x	x
COc1ccc2c3c(n(C)c2c1)[C@H](CO)N(Cc1ccncc1)CC31CCN(C(=O)C2CCCCC2)CC1	x	x	n	n	n	n
Cc1cc(C(=O)Nc2cccc3c2O[C@H](CN(C)CC2CC2)[C@H](C)CN([C@H](C)CO)C3=O)n(C)n1	x	x	n	16	n	n
CO[C@@H]1CN(C)C(=O)c2ccc(NC(=O)c3cccc(F)c3)cc2OC[C@H](C)NC[C@@H]1C	x	x	n	n	n	24
O=C(NCC1COc2ccccc2O1)c1ccccc1 (centres undefined)	n	x	x	x	x	x
